From the array DNA melting data of Ke et al. (doi:10.1101/2024.01.08.574731)

Tests used:
[1] = folding enthalpy; higher = less favourable; fluorescence melt of hairpins on a sequencing array, two-state fit; conditions: sodium 0.088 M
In short: (§1)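 In 50 mM Na-HEPES pH 8.0 containing 25 mM NaCl, hairpins from the library on a sequenced MiSeq flow cell were imaged for Cy3 fluorescence at 2.5 °C steps up to 60 °C, with Cy3 and quencher oligos annealed. After normalisation to pre-quench Cy3 and to control constructs, two-state fits with bootstrapping gave melting temperature and folding enthalpy. Four replicates were combined by inverse-variance weighting, and fitted temperatures were shifted up by 9.35 °C to match UV melts.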

[2] = melting temperature; fluorescence melt of hairpins on a sequencing array, two-state fit, raised by 9.35 °C to match UV melts; conditions: sodium 0.088 M
In short: as §1

Row | Sequence | folding enthalpy [1] | Tm [2]
1 | GTTTCCGAAAGGATCAAC ((((((....)))..))) | -11.2 kcal/mol | 22.4 °C
2 | GTTTCCGAAAGGATGAAC ((((((....)))..))) | -8.12 kcal/mol | 25.8 °C
3 | GTTTCCGGAAACGGAGAC ((.((((....)))).)) | -20.2 kcal/mol | 47.6 °C
4 | GTTTCCGGAAACGGGAAC (((.(((....))).))) | -28.2 kcal/mol | 54 °C
5 | GTTTCGAAAGAAAC (((((....))))) | -29.1 kcal/mol | 53.6 °C
6 | GTTTCTCGAAAGAGCAAC (((.(((....))).))) | -23.6 kcal/mol | 36.4 °C
7 | GTTTCTGAAAAGAAAC ((((((....)))))) | -37 kcal/mol | 50.2 °C
8 | GTTTGAGCGAAAGCTAAC (((..(((....)))))) | -10.5 kcal/mol | 31.1 °C
9 | GTTTGAGGAAACTCAAAC (((((((....))))))) | -36.8 kcal/mol | 55.8 °C
10 | GTTTGCGAAAGCATAAAC ((((((....)))..))) | -13 kcal/mol | 31.5 °C
11 | GTTTGCGGAAACGTAAGC (.((.((....)).)).) | -22 kcal/mol | 33 °C
12 | GTTTGCGGAAACGTGAAC (((..((....))..))) | -30.7 kcal/mol | 41.2 °C
13 | GTTTGGACGAAAGTCAAC (((..(((....)))))) | -12.7 kcal/mol | 34.7 °C
14 | GTTTGGGGAAACCTGAAC (((..((....))..))) | -16 kcal/mol | 32 °C
15 | GTTTGGGGAAACTCAAGC (.(((.(....).))).) | -12.2 kcal/mol | 27.1 °C
16 | GTTTGTGGAAACATAAAC ((((.((....)).)))) | -22.8 kcal/mol | 39.6 °C
17 | GTTTGTGGAAACATGAAC (((..((....))..))) | -21.9 kcal/mol | 31.6 °C
18 | GTTTTACGAAAGTAAAC (((.(((....)))))) | -17.4 kcal/mol | 38.7 °C
19 | GTTTTAGCGAAAGCTAAC (((..(((....)))))) | -13.2 kcal/mol | 33 °C
20 | GTTTTCACGAAAGTGAAC (((..(((....)))))) | -10.3 kcal/mol | 35.4 °C

Row | Sequence | folding enthalpy [1] | Tm [2]
21 | GTTTTCCGAAAGGACAAC (((.(((....))).))) | -25.8 kcal/mol | 41.7 °C
22 | GTTTTCCGAAAGGAGAAC (((.(((....))).))) | -30.4 kcal/mol | 47.1 °C
23 | GTTTTGGGAAACCAAAGC (.(((((....))))).) | -29.8 kcal/mol | 41 °C
24 | GTTTTGGGAAACCAAGAC ((.((((....)))).)) | -24.6 kcal/mol | 39 °C
25 | GTTTTGGGAAACTAAAAC (((((.(....).))))) | -24.3 kcal/mol | 36.6 °C
26 | GTTTTGTCGAAAGACAAC (((..(((....)))))) | -12.8 kcal/mol | 37.5 °C
27 | GTTTTTCGAAAGAACAAC (((.(((....))).))) | -17.8 kcal/mol | 34.3 °C
28 | GTTTTTGAAAAAAAAC ((((((....)))))) | -27.3 kcal/mol | 43.3 °C
29 | GTTTTTGGAAACAAAAGC (.(((((....))))).) | -29.6 kcal/mol | 35.6 °C
30 | GTTTTTTCGAAAGAAAAC (((..(((....)))))) | -19.7 kcal/mol | 32.1 °C
31 | TAACCGAAAGGTTA (((((....))))) | -15.2 kcal/mol | 56.7 °C
32 | TAACTGAAAAGTTA (((((....))))) | -9.74 kcal/mol | 29.4 °C
33 | TACATGAAAATGTA (((((....))))) | -12.7 kcal/mol | 32.1 °C
34 | TCACTGAAAAGTGA (((((....))))) | -18.7 kcal/mol | 43.4 °C
35 | TCAGAGAAATCTGA (((((....))))) | -9.32 kcal/mol | 27.6 °C
36 | TCGATGAAAATCGA (((((....))))) | -19.5 kcal/mol | 47.4 °C
37 | TCGGAGAAATCCGA (((((....))))) | -16.8 kcal/mol | 47.3 °C
38 | TCGGTGAAAACCGA (((((....))))) | -17.7 kcal/mol | 53 °C
39 | TCTAGGAAACTAGA (((((....))))) | -10.5 kcal/mol | 29.7 °C
40 | TCTCCGAAAGGAGA (((((....))))) | -17.6 kcal/mol | 59.5 °C

Row | Sequence | folding enthalpy [1] | Tm [2]
41 | TCTCTGAAAAGAGA (((((....))))) | -12.1 kcal/mol | 37.2 °C
42 | TGACTGAAAAGTCA (((((....))))) | -23.2 kcal/mol | 46 °C
43 | TGCAAGAAATTGCA (((((....))))) | -17.6 kcal/mol | 39.7 °C
44 | TGCAGGAAACTGCA (((((....))))) | -19.6 kcal/mol | 51.8 °C
45 | TGCATGAAAATGCA (((((....))))) | -19.8 kcal/mol | 52 °C
46 | TGGAAGAAATTCCA (((((....))))) | -12.4 kcal/mol | 30.7 °C
47 | TGGACGAAAGTCCA (((((....))))) | -19.4 kcal/mol | 67.5 °C
48 | TGGGTGAAAACCCA (((((....))))) | -18.8 kcal/mol | 53.5 °C
49 | TGTATGAAAATACA (((((....))))) | -11 kcal/mol | 34.5 °C
50 | TGTCCGAAAGGACA (((((....))))) | -13.6 kcal/mol | 68.8 °C
51 | TTACGGAAACGTAA (((((....))))) | -14.8 kcal/mol | 42.1 °C
52 | TTACTGAAAAGTAA (((((....))))) | -8.68 kcal/mol | 26.7 °C
53 | TTATCGAAAGATAA (((((....))))) | -14.7 kcal/mol | 36.5 °C
54 | TTCACGAAAGTGAA (((((....))))) | -19.2 kcal/mol | 51 °C
55 | TTCATGAAAATGAA (((((....))))) | -9.75 kcal/mol | 28.9 °C
56 | TTCGGGAAACCGAA (((((....))))) | -18.8 kcal/mol | 46.7 °C
57 | TTGAGGAAACTCAA (((((....))))) | -15.6 kcal/mol | 35.3 °C
58 | TTGATGAAAATCAA (((((....))))) | -13.4 kcal/mol | 32.8 °C
59 | TTGCAGAAATGCAA (((((....))))) | -20.8 kcal/mol | 42.3 °C
60 | TTTTCGAAAGAAAA (((((....))))) | -15.1 kcal/mol | 37.8 °C
